Measured values: ChEMBL document CHEMBL1122721, “Synthesis and antiarrhythmic activity of new 1-[1-[2-[3-(alkylamino)-2-hydroxypropoxy]phenyl]vinyl]-1 H-imidazoles and related compounds” (J Med Chem, 1984)
Values joined by “and” are separate entries in the source; they are usually repeats but may differ in a detail not shown here. Equal entries are not always repeated.

Legend:
Canis familiaris [1] = species: Canis familiaris; test: Duration of ischemic arrhythmias in dogs determined in minutes.
Canis familiaris [2] = test: Effect on ischemic arrhythmias was studied in dogs, by glass bead method. 10 mg/kg was administered perorally and percent sinus beats after compound administration, was reported.; format: functional, Canis lupus familiaris; details: route oral
Outline: (§1)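 Conscious dogs with ischemic ventricular arrhythmias persisting for 24 h after a glass bead was inserted into a coronary artery. Compound was given iv or orally. Lead II ECG recorded continuously by telemetry. Percent sinus beats taken before and after dosing, plus duration of effect (min).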

Canis familiaris [3] = test: Effect on ischemic arrhythmias was studied in dogs, by glass bead method. 10 mg/kg was administered perorally and percent sinus beats before compound administration, was reported.; format: functional, Canis lupus familiaris; details: route oral; outline: as §1
Canis familiaris [4] = test: Effect on ischemic arrhythmias was studied in dogs. 3 mg/kg was injected intravenously and percent sinus beats after compound administration, was reported.; format: functional, Canis lupus familiaris; details: route intravenous; outline: as §1
Canis familiaris [5] = test: Effect on ischemic arrhythmias was studied in dogs. 3 mg/kg was injected intravenously and percent sinus beats before compound administration, was reported.; format: functional, Canis lupus familiaris; details: route intravenous; outline: as §1
Cavia porcellus = species: Cavia porcellus; test: Maximal follow rate showing the contractile frequencies of atria to electrical stimulation 10 min after incubation with right atria of guinea pig.; format: functional
Outline: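 Isolated right atria driven by electrical stimulation (Dawes' method). Maximal follow rate, the highest contractile frequency the atria follow, measured as an index of refractory period 10 min after incubation with compound.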

Mus musculus [6] = test: Compound was evaluated for ventricular extrasystole, 30 min before aconitine infusion, at a dose of 10 mg/kg, perorally administered in mice; S=significant antiarrhythmic effect; format: functional, organism-based; design: dose 10 mg/kg; details: Heart
Outline: (§2)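 Aconitine arrhythmia model in pentobarbital-anesthetized male mice (20-35 g). Test compound was given iv 3 min or po 30 min before continuous tail-vein infusion of aconitine (0.685 µg/min). Lead II ECG recorded; onset times of ventricular extrasystole (VES) and ventricular tachycardia (VT) were measured.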

Mus musculus [7] = test: Compound was evaluated for ventricular tachycardia activity in intravenously administered mice, 3 min before aconitine infusion, at a dose of 1 mg/kg; S=significant antiarrhythmic effect; format: functional, organism-based; design: dose 1 mg/kg; details: Heart; outline: as §2
Mus musculus [8] = test: Compound was evaluated for ventricular tachycardia activity in perorally administered mice, 30 min before aconitine infusion, at a dose of 10 mg/kg; S=significant antiarrhythmic effect; format: functional, organism-based; design: dose 10 mg/kg; details: Heart; outline: as §2
Mus musculus [9] = test: Compound was evaluated for ventricular extrasystole activity, 3 min before aconitine infusion, at a dose of 1 mg/kg, intravenously administered in mice; S=significant antiarrhythmic effect; format: functional, organism-based; design: dose 1 mg/kg; details: Heart; outline: as §2
[10] = target: Adrenergic receptor beta (Cavia porcellus); test: Beta adrenergic receptor blocking activity measured by the inotropic effect was determined 1 hr after pretreament of the right atria in guinea pig
[11] = target: Adrenergic receptor beta (Cavia porcellus); test: Beta adrenergic receptor blocking activity measured by the chronotropic effect was determined 1 hr after pretreatment of the right atria in guinea pig
Mus musculus [12] = test: Compound was evaluated for ventricular extrasystole activity, 3 min before aconitine infusion, at a dose of 3 mg/kg, intravenously administered in mice; S=significant antiarrhythmic effect; format: functional, organism-based; design: dose 3 mg/kg; details: Heart; outline: as §2
Mus musculus [13] = test: Compound was evaluated for ventricular tachycardia activity in intravenously administered mice, 3 min before aconitine infusion, at a dose of 3 mg/kg; S=significant antiarrhythmic effect; format: functional, organism-based; design: dose 3 mg/kg; details: Heart; outline: as §2
[14] = Lethal dose in mice (LD50) (following i.v. dosing); details: mouse, in vivo, iv
Mus musculus [15] = test: Compound was evaluated for ventricular extrasystole, 3 min before aconitine infusion, at a dose of 3 mg/kg, intravenously administered in mice; S=significant antiarrhythmic effect; details: Heart
Canis familiaris [16] = test: Effect on ischemic arrhythmias was studied in dogs, by glass bead method. 60 mg/kg was administered perorally and percent sinus beats after compound administration, was reported.; format: functional, Canis lupus familiaris; details: route oral
Outline: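 Conscious dogs; ventricular arrhythmias induced by inserting a glass bead into a coronary artery, with marked arrhythmias persisting for 24 h. Compound given orally. Lead II ECG recorded continuously by telemetry. Percent sinus beats measured before and after dosing, and duration of effect in min recorded.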

Canis familiaris [17] = test: Effect on ischemic arrhythmias was studied in dogs. 10 mg/kg was injected intravenously and percent sinus beats after compound administration, was reported.; format: functional, Canis lupus familiaris; details: route intravenous; outline: as §1
Canis familiaris [18] = test: Effect on ischemic arrhythmias was studied in dogs. 10 mg/kg was injected intravenously and percent sinus beats before compound administration, was reported.; format: functional, Canis lupus familiaris; details: route intravenous; outline: as §1
Mus musculus [19] = test: Compound was evaluated for ventricular extrasystole, 30 min before aconitine infusion, at a dose of 30 mg/kg, perorally administered in mice; S=significant antiarrhythmic effect; format: functional, organism-based; design: dose 30 mg/kg; details: Heart; outline: as §2
Mus musculus [20] = test: Compound was evaluated for ventricular tachycardia activity in intravenously administered mice, 3 min before aconitine infusion, at a dose of 10 mg/kg; S=significant antiarrhythmic effect; format: functional, organism-based; design: dose 10 mg/kg; details: Heart; outline: as §2
Mus musculus [21] = test: Compound was evaluated for ventricular tachycardia activity in perorally administered mice, 30 min before aconitine infusion, at a dose of 30 mg/kg; S=significant antiarrhythmic effect; format: functional, organism-based; design: dose 30 mg/kg; details: Heart; outline: as §2
Mus musculus [22] = test: Compound was evaluated for ventricular extrasystole activity, 3 min before aconitine infusion, at a dose of 10 mg/kg, intravenously administered in mice; S=significant antiarrhythmic effect; format: functional, organism-based; design: dose 10 mg/kg; details: Heart; outline: as §2
Canis familiaris [23] = test: Effect on ischemic arrhythmias was studied in dogs, by glass bead method. 60 mg/kg was administered perorally and percent sinus beats before compound administration, was reported.; format: functional, Canis lupus familiaris; details: route oral; outline: as §1
Mus musculus [24] = test: Compound was evaluated for ventricular extrasystole activity, 30 min before aconitine infusion, at a dose of 10 mg/kg, perorally administered in mice; S=significant antiarrhythmic effect; details: Heart
Mus musculus [25] = test: Compound was evaluated for ventricular extrasystole activity, 3 min before aconitine infusion, at a dose of 30 mg/kg, intravenously administered in mice; S=significant antiarrhythmic effect; format: functional, organism-based; design: dose 30 mg/kg; details: Heart; outline: as §2

Row | Compound | Sinus beats (Canis familiaris [4]) [%] | Sinus beats (Canis familiaris [5]) [%] | Decrease (Cavia porcellus) [%] | Activity (Mus musculus [7]) | Activity (Mus musculus [8]) | pA2 [10] | pA2 [11] | Activity (Mus musculus [13]) | LD50 [14] [mg/kg] | Activity (Mus musculus [19]) | Activity (Mus musculus [21]) | also measured
1 | C=C(c1c(Cl)ccc(Cl)c1OCC(O)CNCC(C)C)n1ccnc1 (configuration not stated) | 94.5 | 6.5 | 34.9 | Anti-arrhythmic | Anti-arrhythmic | 5.81 | 4.89 | – | – | – | – | Duration (Canis familiaris [1]): 60 min and 180 min; Sinus beats (Canis familiaris [2]): 44.8%; Sinus beats (Canis familiaris [3]): 9.9%; Activity (Mus musculus [6]): Anti-arrhythmic; Activity (Mus musculus [9]): Anti-arrhythmic
2 | C=C(c1c(C)ccc(Cl)c1OCC(O)CNC(C)(C)C)n1ccnc1 (configuration not stated) | 59.1 | 11.7 | 49.8 | – | Anti-arrhythmic | 5.77 | 5.04 | Anti-arrhythmic | 29.5 | – | – | Duration (Canis familiaris [1]): 30 min; Activity (Mus musculus [12]): Anti-arrhythmic; Activity (Mus musculus [6]): Anti-arrhythmic
3 | C=C(c1ccc(Cl)c(Cl)c1OCC(O)CNC(C)C)n1ccnc1 (configuration not stated) | – | – | – | – | – | 4.9 | 4.52 | Anti-arrhythmic | – | – | – | Activity (Mus musculus [15]): Anti-arrhythmic
4 | C=C(c1c(Cl)ccc(Cl)c1OCC(O)CNC(C)C)n1ccnc1 (configuration not stated) | 88.9 | 5.8 | 45.7 | – | Anti-arrhythmic | 5.29 | 4.86 | Anti-arrhythmic | – | – | – | Sinus beats (Canis familiaris [2]): 69.3%; Sinus beats (Canis familiaris [3]): 9.3%; Activity (Mus musculus [15]): Anti-arrhythmic
5 | C=C[C@H]1CN2CC[C@H]1C[C@@H]2[C@@H](O)c1ccnc2ccc(OC)cc12 [QUINIDINE] | – | – | 26.4 | – | – | – | – | – | – | Anti-arrhythmic | Anti-arrhythmic | Sinus beats (Canis familiaris [16]): 58.3%; Sinus beats (Canis familiaris [17]): 74.1%; Sinus beats (Canis familiaris [18]): 14.1%; Activity (Mus musculus [20]): Anti-arrhythmic; Activity (Mus musculus [22]): Anti-arrhythmic; Sinus beats (Canis familiaris [23]): 4.2%
6 | C=C(c1cc(Cl)ccc1OCC(O)CNC(C)(C)C)n1cccn1 (configuration not stated) | 14.3 | 1.8 | 45.7 | – | – | 6.99 | 6.9 | Anti-arrhythmic | 32.5 | – | – | Activity (Mus musculus [24]): Anti-arrhythmic
7 | CC(C)N(CCC(C(N)=O)(c1ccccc1)c1ccccn1)C(C)C (configuration not stated) [DISOPYRAMIDE] | – | – | 15.7 | – | – | – | – | – | 30 | Anti-arrhythmic | Anti-arrhythmic | Sinus beats (Canis familiaris [16]): 66.2%; Sinus beats (Canis familiaris [17]): 88.4%; Sinus beats (Canis familiaris [18]): 22.4%; Activity (Mus musculus [20]): Anti-arrhythmic; Activity (Mus musculus [22]): Anti-arrhythmic; Sinus beats (Canis familiaris [23]): 10.1%
8 | C=C(c1c(C)c(C)cc(Cl)c1OCC(O)CNC(C)C)n1ccnc1 (configuration not stated) | – | – | 29.8 | Anti-arrhythmic | – | 5.96 | 5.04 | – | 15.5 | Anti-arrhythmic | Anti-arrhythmic | Activity (Mus musculus [9]): Anti-arrhythmic
9 | C=C(c1c(C)ccc(Cl)c1OCC(O)CNC(C)C)n1ccnc1 (configuration not stated) | – | – | – | Anti-arrhythmic | – | 5.55 | 5.67 | – | – | – | Anti-arrhythmic | Activity (Mus musculus [25]): Anti-arrhythmic
